Laboratory results: ChEMBL document CHEMBL2034874, “5-acetyl-2-arylbenzimidazoles as antiviral agents. Part 4” (Eur J Med Chem, 2012)

What was measured:
[1] = Cytotoxicity against MDBK cells after 48 to 96 hrs by MTT assay; type: cell-based, Bos taurus; settings: cattle
Outline: (§1)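 Mock-infected MDBK (6×10^5 cells/mL, MEM-E with 10% horse serum) or BHK (1×10^6 cells/mL, MEM-E with 10% FBS) cells incubated with serial compound dilutions at 37 °C and 5% CO2. Viability measured by MTT after 48–96 h. CC50 by linear regression against untreated controls.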

[2] = Antiviral activity against BVDV1 NADL ATCC VR-534 infected in MDBK cells assessed as inhibition of virus-induced cytopathogenicity after 3 to 4 days by MTT assay; type: functional, cell-based, Bovine viral diarrhea virus 1-NADL; settings: Bovine viral diarrhea virus isolates and strains, ATCC VR-534, MDBK
Outline: (§2)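 BHK (5×10^4/well) or MDBK (3×10^4/well) cells grown to confluent monolayers overnight, infected at m.o.i. 0.01 in maintenance MEM-Earl with 0.5% inactivated FBS. Serially diluted compounds added after 1 h. Viability read by MTT after 3–4 days at 37 °C. Values are expressed as % of untreated controls, and EC50 is derived by linear regression. Duplicate samples.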

[3] = system: Vaccinia virus; assay: Antiviral activity against Vaccinia virus Elstree-Lister ATCC VR-1549 infected in african green monkey Vero-76 cells assessed as reduction in viral plaque after 3 days by crystal violet staining; type: functional, organism-based; settings: Orthopoxvirus vaccinia, Elstree-Lister ATCC VR-1549, Vero 76, 72 h
[4] = Cytotoxicity against BHK21 cells by MTT assay; type: cell-based, Mesocricetus auratus; settings: hamster, BHK-21 cells; outline: as §1
[5] = system: Mammalian orthoreovirus 1; assay: Antiviral activity against Reovirus 1 3651 ATCC VR-214 infected in BHK21 cells assessed as inhibition of virus-induced cytopathogenicity after 3 to 4 days by MTT assay; type: functional, organism-based; settings: Mammalian orthoreovirus 1, 3651 ATCC VR-214, BHK-21; outline: as §2
[6] = system: Coxsackievirus B5; assay: Antiviral activity against Coxsackie virus type B5 Ohio-1 ATCC VR-29 infected in african green monkey Vero-76 cells assessed as reduction in viral plaque after 3 days by crystal violet staining; type: functional, organism-based; settings: Enterovirus B, Ohio-1 ATCC VR-29, Vero 76, 72 h
Outline: (§3)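 Vero-76 monolayers (2×10^5 cells/well) infected for 2 h at 50–100 PFU/well. Unadsorbed virus removed. D-MEM with 1% inactivated FBS, 0.75% methylcellulose and serial compound dilutions added. Incubation at 37 °C for 3 days (CVB-5, HSV-1) or 5 days (RSV). Fixed and stained with 50% ethanol/0.8% crystal violet, then plaques counted. EC50 by linear regression versus untreated controls.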

[7] = system: Poliovirus 1; assay: Antiviral activity against Polio virus type 1 strain sabin ATCC VR-1562 infected in african green monkey Vero-76 cells assessed as reduction in viral plaque after 2 days by crystal violet staining; type: functional, cell-based, Human poliovirus 1 strain Sabin; settings: Enterovirus C, ATCC VR-1562, Vero 76, 48 h
[8] = Cytotoxicity against african green monkey Vero 76 cells after 48 to 96 hrs by MTT assay; type: cell-based; settings: chlorocebus sabaeus
[9] = system: Yellow fever virus; assay: Antiviral activity against Yellow fever virus 17D infected in BHK21 cells assessed as inhibition of virus-induced cytopathogenicity after 3 to 4 days by MTT assay; type: functional, cell-based; settings: BHK-21
[10] = system: Vesicular stomatitis Indiana virus; assay: Antiviral activity against Vesicular stomatitis virus indiana ATCC VR-1540 infected in african green monkey Vero-76 cells assessed as reduction in viral plaque after 2 days by crystal violet staining; type: functional, organism-based; settings: ATCC VR-1540, Vero 76, 48 h
[11] = Antiviral activity against Human respiratory syncytial virus A2 ATCC VR-1540 infected in african green monkey Vero-76 cells assessed as reduction in viral plaque after 5 days by crystal violet staining; type: functional, cell-based; settings: ATCC VR-1540, Vero 76, 120 h; outline: as §3
[12] = system: Human alphaherpesvirus 1; assay: Antiviral activity against Herpes simplex virus type 1 KOS ATCC VR-1493 infected in african green monkey Vero-76 cells assessed as reduction in viral plaque after 3 days by crystal violet staining; type: functional, organism-based; settings: Human alphaherpesvirus 1, KOS ATCC VR1493, Vero 76, 72 h; outline: as §3
[13] = Cytotoxicity against human MT4 cells after 96 hrs by MTT assay; type: cell-based
Outline: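 Exponentially growing MT-4 cells seeded at 1×10^5 cells/mL in RPMI-1640 with 10% FBS and incubated with serial compound dilutions at 37 °C and 5% CO2. Viability measured by MTT after 96 h. CC50 by linear regression against untreated controls.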

[14] = system: Human immunodeficiency virus 1; assay: Antiviral activity against HIV1 3B infected in human MT4 cells assessed as inhibition of virus-induced cytopathogenicity after 4 days by MTT assay; type: functional, organism-based; settings: Human immunodeficiency virus 1, 3B, MT4, 96 h
Outline: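 MT-4 cells (1×10^4/well) in RPMI with serial compound dilutions, infected with HIV-1 IIIB at 100 CCID50 (m.o.i. 0.01). Viability measured by MTT after 4 days at 37 °C. EC50 for 50% protection from cytopathogenicity obtained by linear regression against untreated controls.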

Row | SMILES | CC50 [1] | EC50 [2] | EC50 [3] | CC50 [4] | EC50 [5] | EC50 [6] | EC50 [7] | CC50 [8] | EC50 [9] | EC50 [10] | EC50 [11] | EC50 [12] | CC50 at 96 h [13] | EC50 [14]
1 | C/C(=N\NC(N)=O)c1ccc2c(c1)nc(-c1ccoc1)n2C1CCCCC1 | > 100 µM | 100 µM | – | – | – | – | – | – | – | – | – | – | – | –
2 | COc1ccc(-c2nc3cc(/C(C)=N/O)ccc3[nH]2)cc1 | 44 µM | > 44 µM | > 100 µM | 44 µM | > 100 µM | > 100 µM | > 100 µM | > 100 µM | > 44 µM | – | – | – | – | –
3 | C/C(=N\NC(N)=O)c1ccc2c(c1)nc(-c1ccccc1)n2C1CCCCC1 | > 100 µM | > 100 µM | > 100 µM | > 100 µM | > 100 µM | > 100 µM | > 100 µM | > 100 µM | > 100 µM | > 100 µM | > 100 µM | > 100 µM | – | –
4 | C/C(=N\O)c1ccc2[nH]c(-c3ccc(Cl)cc3)nc2c1 | 37 µM | 18 µM | – | 33 µM | – | – | – | – | > 33 µM | – | – | – | 20 µM | > 20 µM
5 | COc1ccc(-c2nc3cc(/C(C)=N/NC(N)=O)ccc3[nH]2)cc1 | 25 µM | 11 µM | – | – | – | – | – | – | – | – | – | – | – | –
6 | CC(=O)c1ccc2[nH]c(-c3ccccc3)nc2c1 | > 100 µM | 100 µM | > 100 µM | > 100 µM | > 100 µM | > 100 µM | > 100 µM | > 100 µM | > 100 µM | > 100 µM | > 100 µM | > 100 µM | – | –
7 | C/C(=N\NC(N)=O)c1ccc2[nH]c(-c3ccoc3)nc2c1 | > 100 µM | 60 µM | > 100 µM | > 100 µM | > 100 µM | > 100 µM | > 100 µM | > 100 µM | > 100 µM | > 100 µM | > 100 µM | > 100 µM | – | –
8 | CC(=O)c1ccc2[nH]c(-c3ccc(Cl)cc3)nc2c1 | > 100 µM | > 100 µM | > 100 µM | > 100 µM | > 100 µM | > 100 µM | > 100 µM | > 100 µM | > 100 µM | > 100 µM | > 100 µM | > 100 µM | – | –
9 | CC(=O)Nc1ccc(/C=C/c2nc3cc(C(F)(F)F)ccc3[nH]2)cc1 | – | – | – | – | – | – | – | – | – | – | 1 µM | – | – | –
10 | C[C@@]1(O)[C@H](O)[C@@H](CO)O[C@H]1n1cnc2c(=O)[nH]c(N)nc21 [2'-B-METHYL-GUANOSINE] | > 10 µM | 1.1 µM | – | > 10 µM | – | – | – | – | – | – | – | – | – | –
11 | Nc1ccc(-c2nc3cc(Cl)c(Cl)cc3[nH]2)c2ccccc12 | – | – | – | – | – | – | – | – | 16 µM | – | – | – | – | –
12 | Nc1ccc(-c2nc3cc(Cl)ccc3[nH]2)c2ccccc12 | – | – | – | – | – | – | – | – | 27 µM | – | – | – | – | –
13 | C#C[C@@]1(O)[C@H](O)[C@@H](CO)O[C@H]1n1ccc(N)nc1=O [2'-ETHYNYL-D-CYTIDINE] | – | – | – | – | – | 27 µM | 23 µM | > 100 µM | – | – | – | – | – | –
14 | C/C(=N\O)c1ccc2[nH]c(-c3ccccc3)nc2c1 | > 100 µM | > 100 µM | > 100 µM | > 100 µM | > 100 µM | > 100 µM | > 100 µM | > 100 µM | > 100 µM | > 100 µM | > 100 µM | > 100 µM | – | –
15 | Clc1ccc2c(c1)nc(Cn1nc3ccccc3n1)n2C[C@H]1CCCN2CCCCC12 (stereo not given in full) | – | – | – | – | – | – | – | – | – | – | 0.03 µM | – | – | –
16 | O=[N+]([O-])c1ccc2[nH]c(-c3ccccc3)nc2c1 | – | 1.5 µM | – | – | – | – | – | – | – | – | – | – | – | –
